# RORa activator: activators of human nuclear receptor RORA; activation, % at 10 µM; 1.5% of 65,000 active; CHO-K1 Gal4-RORA LBD luciferase reporter, luminescence; percent increase over mock-subtracted basal signal; P35398;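 active = activation above the mean of all tested compounds plus 3 SD, cut at about 49% in these data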;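 also: 0% = DMSO-treated RORA cells and 100% = added signal equal to DMSO minus mock-transfected cells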
# M1 agonist: agonists of M1 muscarinic receptor; CHO-M1 cells, Fluo-4 calcium fluorescence, agonist mode; stronger effect = higher value; B-score at 10 µM; 3% of 64,000 active;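 active = fluorescence rise, raw or as B-score row- and column-corrected plate score, outside the 99.7% band of its plate's samples, either direction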
# M1 antag: M1 muscarinic receptor (rat) antagonism; 3.4% of 64,000 active; P08482; AID 628; B-score at 10 µM; CHO-M1 cells, Fluo-4 calcium, ACh EC80 antagonist mode; stronger effect = lower value;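 active = calcium fluorescence response, raw or row-and-column corrected B-score, differing from the plate sample mean either way at a set confidence level, mostly lower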
# Target sequence (P08482 whole entry, looked up): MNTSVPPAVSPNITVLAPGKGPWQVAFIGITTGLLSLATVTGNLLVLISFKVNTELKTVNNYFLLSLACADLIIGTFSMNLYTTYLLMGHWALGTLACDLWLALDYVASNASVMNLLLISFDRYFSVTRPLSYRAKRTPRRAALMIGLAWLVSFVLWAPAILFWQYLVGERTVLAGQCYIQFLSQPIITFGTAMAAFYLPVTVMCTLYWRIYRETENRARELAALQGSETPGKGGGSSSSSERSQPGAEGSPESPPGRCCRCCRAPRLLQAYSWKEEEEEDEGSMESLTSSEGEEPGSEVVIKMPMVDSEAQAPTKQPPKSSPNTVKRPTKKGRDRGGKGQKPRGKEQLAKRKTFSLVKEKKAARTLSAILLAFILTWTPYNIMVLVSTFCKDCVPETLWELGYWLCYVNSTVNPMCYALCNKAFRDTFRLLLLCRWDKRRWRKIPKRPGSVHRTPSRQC
# SF-1 act: SF-1 (human) activation. Q13285. activation, % at 10 µM. AID 522. CHO-K1 Gal4-SF-1 LBD luciferase reporter; % increase over DMSO SF-1-specific signal. 1.9% of 65,000 active;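 active = activation above the mean activation of all tested compounds plus 3 SD, cut at about 50% in these data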
#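 Material: Gal4–SF-1 LBD one-hybrid luciferase reporter in CHO-K1 cells | Amount: 4,000 cells per well | Compound dosing: 10 µM single point, 1% DMSO | Schedule: 20 h compound treatment, 37 °C | Measured by: SteadyLite luciferase luminescence | Evaluation: Percent activation versus DMSO | Control set: DMSO-treated SF-1-transfected cells as negative, DMSO-treated mock-transfected cells lacking SF-1 as background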
# MT1-MMP txn act: MT1-MMP promoter transcription activation; HT1080 MT1-MMP promoter luciferase reporter, luminescence, overnight; stronger effect = higher value; activation factor at 10 µM; 0.16% of 86,000 active; AID 750;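 active = activation factor of at least 2 for MT1-MMP transcription at 10 µM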
# M1 agonist conf: rat M1 muscarinic agonism, confirmation; shares compounds with M1 agonist; CHO-M1 cells, Fluo-4 calcium fluorescence, agonist mode; actives lie on both sides; fluorescence change (max-min) at 10 µM; 19% of 1,700 active; AID 1488;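 active = fluorescence change differs from the solvent-only DMSO control mean at a set confidence level in both duplicate runs; inconclusive = differs from solvent-only control mean in just one of two runs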;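 also: an EC20 dose of acetylcholine follows compound addition during the same imaging run; raw fluorescence intensity difference in instrument units with no normalization to controls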
# M4 ag counter: activates rat M4 receptor in counter-screen for M1 agonists; 9% of 1,700 active; CHO M4/Gqi5 cells, Fluo-4 calcium fluorescence, agonist mode; actives lie on both sides; fluorescence change (max-min) at 10 µM; shares compounds with M1 agonist;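 active = fluorescence change differing from the plate's solvent-only control wells at 99.7% confidence in both duplicates, whether higher or lower; inconclusive = differs from solvent controls in only one of two duplicates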
# The depositor's hits bear a star; ? = inconclusive; / = no result given. A selection: hits, their analogues and other compounds. The true share with any hit is near 6.3%.
SMILES,RORa activator,M1 agonist,M1 antag,SF-1 act,MT1-MMP txn act,M1 agonist conf,M4 ag counter
CCOc1cc(S(=O)(=O)NC2CCCC2)ccc1Cl,-14.7,8.92*,-0.33,9.4,1.1,4.7,-12.9
CCCn1c(SCC(=O)NCc2ccccc2)nnc1-c1ccncc1,/,/,/,/,1,/,/
CCN(CC)CC(O)COCCC12CC3CC(CC(C3)C1)C2 (configuration not stated),/,/,/,/,1.1,/,/
CCCN(CCC)CC(=O)Nc1cccc2c1OCO2,/,/,/,/,1.3,/,/
COc1ccc2c(c1)[nH]c1c(=O)n(CCCn3ccnc3)cnc12,/,/,/,/,1.2,/,/
CN(C)c1ccc(N=Cc2nc(-c3ccccc3)oc2O)cc1,5.1,20.6*,0.0741,18.0,1,147*,61.3
COc1ccc(C(=O)Nn2c(SCC(=O)c3ccccc3)nc3ccccc3c2=O)cc1,/,/,/,/,0.6,/,/
O=C(Nc1ccc(N2C(=O)C3C4C=CC(C4)C3C2=O)cc1)Nc1cccnc1 (configuration not stated),-7.5,-0.116,0.738,3.3,1.2,/,/
Cc1ccc(C2C(C#N)=C(N)Oc3nc(-c4ccccc4)[nH]c32)o1 (configuration not stated),-10.0,3.48*,-0.14,2.9,1.1,-23.8*,-34.9
Clc1ccccc1OCc1nc(-c2ccccn2)no1,-5.4,-0.595,-0.311,17.6,/,/,/
CCN(CC)c1ccc2cc(-c3nc4ccccc4n3C)c(=O)oc2c1,-2.6,65.2*,0.0565,-17.8,0.7,280*,400*
Cc1ccc2c(c1)N(C(=O)NC1CCCCC1)C(C)(C)CC2C (configuration not stated),/,/,/,/,1.2,/,/
CCN1CCN(c2nc(C)nc3c2sc(=S)n3C)CC1,-24.2,-2.58*,-0.201,-8.5,1,-10.9,-23.7
COc1ccc2c(C=Nc3c(C)n(C)n(-c4ccccc4)c3=O)c(O)n(Cc3ccco3)c(=O)c2c1,-11.3,9.53*,-2.19*,-6.8,1,11.4,-8.68
O=S(=O)(c1ccc(Oc2ncnc3scc(-c4ccccc4)c23)cc1)N1CCOCC1,13.2,7*,-0.443,16.6,1.1,?,?
CCOC(=O)N1CCN(C(=O)CSCc2nc(-c3ccccc3C)oc2C)CC1,-9.2,-1.9,-0.366,-3.2,1,/,/
CC1CCCC(NC(=O)c2ccc(CNc3c(N4CCCC4)c(=O)c3=O)cc2)C1C (configuration not stated),1.4,0.984,-0.658,24.4,1.1,/,/
c1cncc(-c2nn3c(-c4ccncc4)nnc3s2)c1,16.8,-0.872,0.0138,-7.8,1,/,/
CCC(=O)Nc1nc2cc(OC)ccc2s1,13.9,0.139,0.229,1.1,1.6,/,/
Cc1cc2oc(=O)cc(CN3CCCCC3)c2cc1C(C)C,-1.7,11*,-0.0576,-10.1,1.1,?,-22.2
CC(=O)c1ccc(OCCCC(=O)OCC(=O)N2CCN(c3ccccc3)CC2)cc1,-8.5,9.32*,-0.728,14.6,1,-0.796,-74.8
Cc1ccc(CSc2nc3c(c(=O)[nH]2)CCC3)cc1,/,2.32*,0.68,/,1.1,28.3,-5.35
CCc1ccccc1S(=O)(=O)Cc1ccc(C(=O)N2CCN(c3ccccc3OC)CC2)o1,-17.7,7.19*,-0.28,-13.4,0.8,-15.6,?
C=CCSc1nnc(NC(=O)COc2ccc3ccccc3c2)s1,/,/,/,/,1.1,/,/
O=C(NC1CC1)c1c[nH]c2ccc(S(=O)(=O)Nc3cccc(C(F)(F)F)c3)cc2c1=O,-4.3,-1.86*,0.464,0.9,1.1,-10.8,?
CC1(C)Cc2c(c(-c3ccco3)[nH]c(=O)c2C#N)CS1,-12.6,23.7*,0.0314,-6.0,1,4.63,-34.8
NC(=O)CSc1nc2scc(-c3ccco3)c2c(=O)n1-c1ccccc1,-15.9,4.31*,-1.45,2.7,1,?,-55.4
O=C(Nc1ccc2nc(-c3ccco3)[nH]c2c1)c1ccco1,38.1,0.0444,0.356,6.5,1.1,/,/
O=C1CN(C(=O)COC(=O)c2ccccc2NC(=O)c2ccco2)c2ccccc2N1,-24.4,3.58*,-0.733,6.6,1,?,?
COCCCNc1c2c3c(cccc3[nH]c1=O)C(=O)c1ccccc1-2,/,466*,-13.2*,/,1,3166*,2818*

# Screens deposited in PubChem BioAssay by several laboratories.
